This is an account of results in PubChem BioAssay.

Test [1] is described as follows: reduced viability of SK-BR-3 breast cancer cells – cell-based, 24 h, human, pilot screen (AID 572;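 active = viability at or below 10% of carrier control in both of two separate runs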;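 note: compound exposure lasted between 18 and 24 h rather than exactly 24 h; 100% = carrier-treated control wells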). Particulars: SK-BR-3 viability, CellTiter-Glo luminescence, at 10 µM, stronger effect = lower value. In general terms: ATP-based viability assays read luminescence as a measure of living cells.
A short description of test [2]: HUVEC growth inhibition – cell-based, human, primary screen (AID 575;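 active = viability at or below 30% in both replicate assays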;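 note: 100% = median of untreated cell wells with 0.1% DMSO on each plate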). Particulars: HUVEC proliferation, CellTiter-Glo luminescence, 72 h; at 10 µM; stronger effect = lower value. The gist of the method:
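system = HUVEC primary cells | amount = 1250 cells/well | buffer or medium = supplemented EBM, 2% fetal bovine serum | dosing = single-point 10 µM, DMSO 0.1% final | times = 72 h compound incubation | detection = CTG luminescence | read-out = % viability relative to median vehicle-well signal on each plate | control set = vehicle and MePR control wells | format = collagen-coated 384-well format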

Test [3] can be described thus: H69AR cell proliferation blockers – human, duplicate replicates, primary screen (AID 580).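 Note: 100% = mean luminescence of untreated wells and 0% = no signal.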 The conditions noted are these: H69AR lung tumor cells viability, ATP luminescence, 72 h; at 10 µM; stronger effect = lower value.
Test [4] in a line: MRP1 drug-resistance reversers in H69AR cells – cell-based, doxorubicin co-treatment, pilot screen (AID 601;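 active = viability loss from added drug above about 55%, and viability with drug at most 40%, in both replicates, limit read from the data, passing the limit was not always enough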). The conditions noted are these: CellTiter-Glo, 72 h, at 10 µM; for differential viability (reversal): stronger effect = higher value.
Test [5] can be described thus: yeast transport mutant growth inhibition pilot in 384-well plates, post-Golgi transport modulator project (AID 636; in the data active = inhibition above about 31%). The conditions noted are these: absorbance 615 nm, about 18 h, stronger effect = higher value.
Test [6] is described as follows: growth suppression of yeast trafficking mutant, preliminary HTS, modulators of trafficking downstream of Golgi apparatus project, 1536-format plate, OD 615 nm (AID 637; in the data active = inhibition above about 30%). The conditions noted are these: yeast transport mutant growth, absorbance 615 nm, 18 h; stronger effect = higher value.
Where [7] appears, read: H69AR cells + 2 uM doxorubicin, measured here: viability with 2 uM doxorubicin, stronger effect = lower value.
[8] abbreviates: H69AR cells, compound alone cytotoxicity.

In general, viability refers to a read-out of living cells in per cent, often relative to untreated cells. Usually inhibition stands for the relative decrease from the control value, in per cent.

Activity calls are given as the source filed them.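 Rule for the calls, unless noted: active = viability at or under a set limit in both replicates, limit being median viability minus 3 SD (cut at about 48% in these data, passing the limit was not always enough); inconclusive = at or under the limit in just one replicate; inactive = at or above the limit in both replicates.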

For the compound `CCOC(=O)N1CCC(NC(=O)Cc2ccc(-n3c(=O)[nH]c4ccccc4c3=O)cc2)CC1`, the viability in test [1] is 103% (inactive); in test [2] it was 97.6% (inactive); in test [3], 96.4% (inactive); in test [4] (setting [7]), 88.5%; in test [4] (setting [8]), 96.4%. Besides, the differential viability (reversal) in test [4] (H69AR cells + 2 uM doxorubicin) is 7.9% (inactive). The inhibition in test [5] was -5.06% (inactive); in test [6] it was 0% (inactive).

With `CN/C(=C/[N+](=O)[O-])NCCSCc1ccc(CN(C)C)o1`, the viability in test [1] was 116% (inactive); in test [2], 87.7% (inactive); in test [3], 94.2% (inactive); in test [4] (setting [7]), 95%; in test [4] (setting [8]), 94.2%. In addition, the differential viability (reversal) in test [4] (H69AR cells + 2 uM doxorubicin) was -0.85% (inactive). Moreover, the inhibition in test [5] is -2.47% (inactive); in test [6] it was 4% (inactive).

On to `Cc1cc(=O)[nH]c(SCc2nc3ncccn3c2Br)n1`, for which the viability is 108% (inactive) in test [1]; 78.4% (inactive) in test [2]; 88.9% (inactive) in test [3]; 91.8% in test [4] (setting [7]); 88.9% in test [4] (setting [8]). In test [4] (H69AR cells + 2 uM doxorubicin), the differential viability (reversal) was -2.9% (inactive). Also, the inhibition in test [5] was -4.81% (inactive); in test [6], -3.44% (inactive).

As to `c1cnc(NCCNc2ncccn2)nc1`, the viability in test [1] was 98% (inactive); in test [2], 112% (inactive); in test [3], 99.8% (inactive); in test [4] (setting [7]) it was 89%; in test [4] (setting [8]), 99.8%. Moreover, in test [4] (H69AR cells + 2 uM doxorubicin), the differential viability (reversal) is 10.7% (inactive). Also, the results for the inhibition in test [5] and in test [6] were -8.4% (inactive) and -3.82% (inactive), respectively.

For `O=[n+]1cc(-c2ccc(F)cc2)n([O-])c2c1CCC2`, the viability was 97% (inactive) in test [1]; 100% (inactive) in test [2]; 90.7% (inactive) in test [3]; 89.4% in test [4] (setting [7]); 90.7% in test [4] (setting [8]). Besides, the differential viability (reversal) in test [4] (H69AR cells + 2 uM doxorubicin) was 1.25% (inactive). Further, the inhibition in test [5] was -1.82% (inactive); in test [6], 1.97% (inactive).

Regarding `CCOC(=O)c1ccccc1NC1CC(=O)N(c2ccccc2C)C1=O` (centres undefined), the viability was 98% (inactive) in test [1]; 101% (inactive) in test [2]; 98.4% (inactive) in test [3]; 89.6% in test [4] (setting [7]); 98.4% in test [4] (setting [8]). For the same compound, in test [4] (H69AR cells + 2 uM doxorubicin), the differential viability (reversal) is 8.82% (inactive). For the same compound, the inhibition in test [5] is -2.13% (inactive); in test [6], -6.73% (inactive).

Consider `CCc1c(C)c2ccc(OCC(=O)OC)cc2oc1=O`, for which the viability in test [1] is 109% (inactive); in test [2], 92.8% (inactive); in test [3] it was 94.4% (inactive); in test [4] (setting [7]), 96.9%; in test [4] (setting [8]), 94.4%. Also, in test [4] (H69AR cells + 2 uM doxorubicin), the differential viability (reversal) is -2.49% (inactive). For the same compound, the results for the inhibition in test [5] and in test [6] were -1.49% (inactive) and 21.4% (inactive), respectively.

Consider `O=C(Nc1ccc(NC(=O)C2CC2)cn1)c1ccccc1Cl`, for which the viability in test [1] is 101% (inactive); in test [2] it was 98.7% (inactive); in test [3], 98.5% (inactive); in test [4] (setting [7]) it was 91.4%; in test [4] (setting [8]), 98.5%. Also, the differential viability (reversal) in test [4] (H69AR cells + 2 uM doxorubicin) was 7.09% (inactive). Also, the figures for the inhibition in test [5] and in test [6] were -2.13% (inactive) and -2.91% (inactive), respectively.

Consider `CCOC(=O)CSc1nnc2n1C(C)(C)Cc1ccccc1-2`, for which the viability in test [1] was 110% (inactive); in test [2], 111% (inactive); in test [3], 101% (inactive); in test [4] (setting [7]) it was 106%; in test [4] (setting [8]), 101%. The differential viability (reversal) in test [4] (H69AR cells + 2 uM doxorubicin) was -5.61% (inactive). For the same compound, the inhibition in test [5] was 4.32% (inactive); in test [6] it was -0.91% (inactive).

As for `CC(C)c1ccc(CNc2ccc(N3CCOCC3)cc2)cc1`, the viability in test [1] is 74% (inactive); in test [2] it was 81.7% (inactive); in test [3] it was 88.4% (inactive); in test [4] (setting [7]) it was 87.5%; in test [4] (setting [8]), 88.4%. In addition, the differential viability (reversal) in test [4] (H69AR cells + 2 uM doxorubicin) was 0.93% (inactive). For the same compound, the results for the inhibition in test [5] and in test [6] were -6.89% (inactive) and -5.82% (inactive), respectively.

`COc1ccc(Cn2c(N)c(C#N)c3nc4ccccc4nc32)cc1OC`: the viability in test [1] was 95% (inactive); in test [2], 100% (inactive); in test [3], 99.5% (inactive); in test [4] (setting [7]), 86.9%; in test [4] (setting [8]), 99.5%. The differential viability (reversal) in test [4] (H69AR cells + 2 uM doxorubicin) is 12.6% (inactive). Besides, the values for the inhibition in test [5] and in test [6] were -6.58% (inactive) and 0.48% (inactive), respectively.

In the case of `CCOC(=O)C1CCN(C(C)=C2C(=O)c3ccccc3C2=O)CC1`, the viability was 98% (inactive) in test [1]; 110% (inactive) in test [2]; 105% (inactive) in test [3]; 94.6% in test [4] (setting [7]); 105% in test [4] (setting [8]). Also, the differential viability (reversal) in test [4] (H69AR cells + 2 uM doxorubicin) was 10.4% (inactive). Moreover, the inhibition was -4.66% (inactive) in test [5] and 7.26% (inactive) in test [6].

Turning to `CCOC(=O)c1c(NC(=O)OC)sc2c1CCC2`, the viability in test [1] was 129% (inactive); in test [2], 89.7% (inactive); in test [3], 87.1% (inactive); in test [4] (setting [7]), 87.9%; in test [4] (setting [8]) it was 87.1%. The differential viability (reversal) in test [4] (H69AR cells + 2 uM doxorubicin) was -0.775% (inactive). In addition, the inhibition in test [5] was 0.65% (inactive); in test [6], -4.75% (inactive).

With `CCn1c(SCC(=O)Nc2cc(NC(C)=O)ccc2OC)nnc1-c1ccccn1`, the viability in test [1] is 93% (inactive); in test [2] it was 89.6% (inactive); in test [3], 94.1% (inactive); in test [4] (setting [7]), 85.8%; in test [4] (setting [8]), 94.1%. Moreover, the differential viability (reversal) in test [4] (H69AR cells + 2 uM doxorubicin) is 8.36% (inactive). Also, the inhibition in test [5] is -1.51% (inactive); in test [6], 2.1% (inactive).

As for `CN/C=C1\C(=O)C(C)(C)Oc2ccc3ccc(=O)oc3c21`, the viability is 112% (inactive) in test [1]; 91.5% (inactive) in test [2]; 87.9% (inactive) in test [3]; 87.7% in test [4] (setting [7]); 87.9% in test [4] (setting [8]). For the same compound, in test [4] (H69AR cells + 2 uM doxorubicin), the differential viability (reversal) is 0.24% (inactive). In addition, the values for the inhibition in test [5] and in test [6] were -6.53% (inactive) and 0.18% (inactive), respectively.

On to `c1ccc(Cn2ncc3c2ncn2c(-c4ccncc4)nnc32)cc1`, for which the viability was 99% (inactive) in test [1]; 95.3% (inactive) in test [2]; 95% (inactive) in test [3]; 96.9% in test [4] (setting [7]); 95% in test [4] (setting [8]). Besides, the differential viability (reversal) in test [4] (H69AR cells + 2 uM doxorubicin) is -1.95% (inactive). For the same compound, the inhibition in test [5] is -8.77% (inactive); in test [6], -6.77% (inactive).

For `COc1cc(NC(=O)Nc2cccc(C(C)=O)c2)cc(OC)c1OC`, the viability is 109% (inactive) in test [1]; 102% (inactive) in test [2]; 92.4% (inactive) in test [3]; 87.6% in test [4] (setting [7]); 92.4% in test [4] (setting [8]). The differential viability (reversal) in test [4] (H69AR cells + 2 uM doxorubicin) is 4.83% (inactive). Moreover, the values for the inhibition in test [5] and in test [6] were -8.36% (inactive) and -0.18% (inactive), respectively.

For `Cc1oc(-c2ccc(Cl)cc2)cc1-c1nn2c(-c3ccoc3C)nnc2s1`, the viability in test [1] was 86% (inactive); in test [2], 75.3% (inactive); in test [3], 83.7% (inactive); in test [4] (setting [7]), 95.7%; in test [4] (setting [8]) it was 83.7%. Also, in test [4] (H69AR cells + 2 uM doxorubicin), the differential viability (reversal) is -12% (inactive). In addition, the inhibition in test [5] was 18.9% (inactive); in test [6], 3.06% (inactive).
